Five compounds from ChEMBL document CHEMBL2040709, “Synthesis, antidepressant and antimicrobial activities of some novel stearic acid analogues” (2012) can be followed below.

Assay type in all cases: functional
The subject of assay [1] is Candida albicans. Briefly: […] at 500 to 1000 ug/ml after 24 hrs by agar disc diffusion method. The method, boiled down:
(§1)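 Agar disc diffusion on nutrient agar plates surface-spread with standard inoculum ([…], 0.5 McFarland). Whatman No.1 paper discs (6 mm, dry-heat sterilised 140 °C, 1 h) were soaked in test compound at two concentrations (500 and 1000, as tabulated). DMSO-only discs and solvent/growth controls were included. Plates were inverted and incubated 24 h at 37 °C. Zones of inhibition were measured, and percentage potency was calculated per Indian Pharmacopoeia.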
For orientation: A growth-free zone around the sample is the usual read-out of agar diffusion tests.

Assay [2] has as its system Pseudomonas aeruginosa. Kind of assay: Antibacterial activity against Pseudomonas aeruginosa at 1000 ug/ml after 24 hrs by agar disc diffusion method. The settings on record: read-out: DIZ. The method, boiled down:
as §1

Assay [3] concerns Bacillus subtilis. Kind of assay: Antibacterial activity against Bacillus subtilis at 500 ug/ml after 24 hrs by agar disc diffusion method. Conditions: read-out: DIZ. The method, boiled down: as §1
Assay [4] has as its system Bacillus subtilis. Kind of assay: Antibacterial activity against Bacillus subtilis at 1000 ug/ml after 24 hrs by agar disc diffusion method. The settings on record: read-out: DIZ. The method in brief: as §1
The subject of assay [5] is Candida albicans. Briefly: […] at 1000 ug/ml after 24 hrs by agar disc diffusion method. Conditions: read-out: DIZ. The method, boiled down: as §1
The test system of assay [6] is Pseudomonas aeruginosa. Kind of assay: Antibacterial activity against Pseudomonas aeruginosa at 500 ug/ml after 24 hrs by agar disc diffusion method. The settings on record: read-out: DIZ. The method in brief: as §1
Assay [7] deals with Escherichia coli. Briefly: Antibacterial activity against Escherichia coli at 500 ug/ml after 24 hrs by agar disc diffusion method. Conditions: read-out: DIZ. The method, boiled down:
as §1

The subject of assay [8] is Escherichia coli. Briefly: Antibacterial activity against Escherichia coli at 1000 ug/ml after 24 hrs by agar disc diffusion method. The settings on record: read-out: DIZ. The method, boiled down:
as §1

Assay [9] has as its system Staphylococcus aureus. Kind of assay: Antibacterial activity against Staphylococcus aureus at 500 ug/ml after 24 hrs by agar disc diffusion method. The settings on record: read-out: DIZ. The method, boiled down:
as §1

In assay [10] the test system is Escherichia coli. Briefly: Antibacterial activity against Escherichia coli at 500 to 1000 ug/ml after 24 hrs by agar disc diffusion method. The method in brief:
as §1

For assay [11], the system named is Mus musculus. Kind of assay: Antidepressant activity in Swiss albino mouse assessed as increase in dopamine level in brain at 30 mg/kg, ip by HPLC analysis. The settings on record: route intraperitoneal.
Assay [12] deals with Pseudomonas aeruginosa. Briefly: Antibacterial activity against Pseudomonas aeruginosa at 500 to 1000 ug/ml after 24 hrs by agar disc diffusion method. The method in brief:
as §1

In assay [13] the test system is Staphylococcus aureus. Kind of assay: Antibacterial activity against Staphylococcus aureus at 500 to 1000 ug/ml after 24 hrs by agar disc diffusion method. The method in brief:
as §1

The test system of assay [14] is Staphylococcus aureus. Briefly: Antibacterial activity against Staphylococcus aureus at 1000 ug/ml after 24 hrs by agar disc diffusion method. Conditions: read-out: DIZ. The method in brief:
as §1

Assay [15] relates to Candida albicans. Kind of assay: […] at 500 ug/ml after 24 hrs by agar disc diffusion method. Conditions: read-out: DIZ. The method in brief:
as §1

Assay [16] has as its system Bacillus subtilis. Briefly: Antibacterial activity against Bacillus subtilis at 500 to 1000 ug/ml after 24 hrs by agar disc diffusion method. The method in brief:
as §1

Assay [17] deals with Mus musculus. Kind of assay: Antidepressant activity in Swiss albino mouse assessed as decrease in immobility time at 30 mg/kg, ip administered 30 mins before test measured for 4 mins of total 6 mins test by forced swim test. The settings on record: route intraperitoneal. The method in brief: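 Forced swim test in inbred male Swiss albino mice (20–30 g), groups of 6, acclimatised one week. The 30 mg/kg dose was suspended in 0.5% CMC and given i.p. 30 min before the test; controls received vehicle. Mice swam singly in a glass tank with 15 cm water at 25 ± 3 °C. Immobility was timed over the last 4 min of a 6 min session. Dunnett's test was applied.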

Consider `CCCCCCCCCCCCCCCCCc1nnc(-c2ccccc2)o1`, for which the Activity in assay [1] is 56.71%; in assay [10], 93.3%; in assay [11], 0.25 ng/mg; in [12], 60.95%; in [13] it was 94.6%; in [16], 75.78%. For the same compound, the zone of inhibition at 1000 µg/mL came to 17 mm in assay [2]; 16 mm in [4]; 20 mm in assay [5]; 18 mm in assay [8]; 21 mm in assay [14]. The zone of inhibition at 500 µg/mL in assay [3] was 13 mm; in assay [6] it was 16 mm; in assay [7], 14 mm; in [9] it was 14 mm; in assay [15], 15 mm. For the same compound, the Time in assay [17] stood at 70 s.
For `CCCCCCCCCCCCCCCCCc1nnc(-c2ccccc2)n1N`, the Activity in assay [1] turned out to be 65.97%; in [10], 93.3%; in [11] it was 0.367 ng/mg; in assay [12] it was 59.45%; in [13], 75.78%; in [16] it was 93.3%. In addition, the zone of inhibition at 1000 µg/mL in assay [2] was determined as 16 mm; in [4], 15 mm; in [5], 22 mm; in assay [8] it was 17 mm; in assay [14] it was 18 mm. Moreover, the zone of inhibition at 500 µg/mL in assay [3] turned out to be 12 mm; in assay [6] it was 13 mm; in assay [7] it was 16 mm; in [9] it was 13 mm; in assay [15] it was 15 mm. The Time in assay [17] is recorded as 68.83 s.
As to `CCCCCCCCCCCCCCCCCc1nn2c(-c3ccccc3)nnc2s1`, the Activity was 92.57% in assay [1]; 84.08% in assay [10]; 1.455 ng/mg in [11]; 93.88% in assay [12]; 79.35% in assay [13]; 93.88% in assay [16]. The zone of inhibition at 1000 µg/mL in [2] is 19 mm; in assay [4], 16 mm; in assay [5], 19 mm; in assay [8] it was 19 mm; in assay [14] it was 17 mm. Further, the zone of inhibition at 500 µg/mL is 13 mm in assay [3]; 15 mm in [6]; 16 mm in [7]; 16 mm in [9]; 15 mm in assay [15]. The Time in assay [17] came out at 62.67 s.
Turning to `CN(C)CCCN1c2ccccc2CCc2ccc(Cl)cc21` [CLOMIPRAMINE], the Activity in [11] came out at 0.42 ng/mg. In assay [17], the Time was determined as 52.97 s.
For `CN(C)[C@@H]1C(O)=C(C(N)=O)C(=O)[C@@]2(O)C(O)=C3C(=O)c4c(O)cccc4[C@@](C)(O)[C@H]3C[C@@H]12` [TETRACYCLINE], the zone of inhibition at 1000 µg/mL in [2] came to 22 mm; in [4] it was 20 mm; in assay [8] it was 23 mm; in assay [14], 19 mm. Further, the zone of inhibition at 500 µg/mL in assay [3] was 13 mm; in [6], 16 mm; in assay [7], 18 mm; in assay [9], 18 mm.
